CHOP inhibitor: CHOP inhibition in unfolded protein response | CHO-K1 CHOP-promoter luciferase, tunicamycin-induced, 15-18 h | inhibition, % at 10 µM | hit rate 3.8% among 220,000 | AID 2732;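 active = compounds that reduced the stress-induced luciferase reporter signal by more than about 70% of percent inhibition, limit read from the data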
MPTP block: inhibitors of mitochondrial permeability transition pore. isolated mouse mitochondria, Ca2+ swelling absorbance, 30 min. inhibition, % at 10 µM. hit rate 1.4% among 360,000. AID 602449;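 active = inhibition of 50% or more, scaled per plate between neutral and stimulator controls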
UPR CHOP act: activators of apoptotic arm of unfolded protein response (CHOP) | CHO-CHOP luciferase reporter, UPR activation, luminescence; percent of tunicamycin response over DMSO baseline | activation, % at 10 µM | hit rate 0.34% among 330,000 | AID 449763;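 active = at 10 µM dose, activation of 40% or more, normalized to positive control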
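System: CHO-CHOP luciferase reporter cell line; amount: 500 cells/well; buffer or medium: F12 medium containing 10% fetal bovine serum; incubation: 6 h compound exposure at 37 °C after overnight seeding; measured by: luciferase luminescence after 10 min with Steady-Glo reagent; evaluation: % reporter activation, DMSO baseline versus tunicamycin full activation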
UPR XBP1 act: adaptive UPR (XBP1) activation. hit rate 0.33% among 330,000. CHO-XBP1 luciferase reporter, IRE1-XBP1 UPR activation, luminescence; percent of tunicamycin response, DMSO as zero. activation, % at 20 µM;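 active = versus positive control, 20 µM dose yields 30% or more activation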
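Material: CHO-XBP1 cells stably carrying IRE1-XBP1-driven luciferase reporter / Amount: 1000 cells per well / Compound: 20 µM, 1% DMSO / Times: 6 h treatment, 37 °C / Detection: luciferase luminescence / Measure: % activation of reporter signal versus tunicamycin and DMSO controls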
GRIN3A LBD mod: modulators (binders) of human NR3A ligand-binding domain; NR3A LBD differential scanning fluorimetry, Tm shift; 0% = protein alone, 100% = glycine-bound protein; hit rate 2.5% among 340,000; AID 1259313; Tm shift relative to glycine control, % at 25 µM;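 active = melting temperature shift of at least 10% of the positive control shift, at one fixed dose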
aDG glyco up: increases alpha dystroglycan glycosylation | Pro5-aDG cells, alpha-DG glycosylation AlphaScreen (IIH6); 0% Pro5, 100% B10-LARGE cell signal | activation, % at 10 µM | hit rate 0.22% among 360,000 | AID 624168;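 active = activation of at least 8% versus controls, or a plate z-score of at least 8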;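 note: Pro5 are CHO cells carrying HIG-tagged alpha-DG that lacks glycosylation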
A number is an active result; – = inactive; · = not tested or not shown. Most compounds without a hit are left out; they make up all but 5.6% or so of the library.

SMILES	CHOP inhibitor	MPTP block	UPR CHOP act	UPR XBP1 act	GRIN3A LBD mod	aDG glyco up
COc1ccc(OC)c(C2=C[N+](=O)C(C)(C)C(C)(C)N2[O-])c1	–	–	–	–	–	–
CCSc1ncc(/C=N/Nc2ccc([N+](=O)[O-])cc2)n1C	78	–	–	–	–	–
CCc1cccc(OCC2Cn3c(nc4c3c(=O)[nH]c(=O)n4C)O2)c1 (stereo not given)	·	–	–	–	–	–
COc1cc2oc(=O)cc(-c3cccc(-c4ccc(C(F)(F)F)cc4)c3)c2c(OC)c1OC	·	–	–	–	17	–
COc1ccc(Cl)cc1C(=O)NNC(=O)CSc1nnnn1C	–	–	–	–	–	–
O=C(OCCc1cc2ccccc2c(=O)o1)c1ccco1	·	–	–	–	–	–
COc1ccc(Cc2c(C(C)(C)C)nc3c(C)cc(Br)cn23)c(C)c1	·	–	·	·	·	–
Nc1nc2c(Cl)ccc(Cl)c2s1	–	–	–	–	–	–
Cn1c2c(c(=O)n(C)c1=O)CN(CC1CCCO1)CN2 (stereo not given)	73	–	–	–	–	–
CC(=O)Nc1ccc2nc(NC(=O)COc3ccccc3Cl)sc2c1	–	–	–	–	20	–
CN(c1ccccc1)S(=O)(=O)c1ccc(C(=O)OCC(=O)NCc2ccco2)cc1	–	–	–	–	–	–
COc1ccc(/C=C/C(=O)NC(=S)Nc2ccc(Br)cn2)cc1	·	–	–	–	25	–
COC(=O)c1cc(C#N)c(SCc2ccccc2)nc1C	–	–	–	–	–	–
COc1cc([C@H]2OC[C@H]3[C@@H]2CO[C@@H]3c2ccc(O[C@H]3O[C@H](CO)[C@@H](O)[C@H](O)[C@H]3O)c(OC)c2)ccc1O[C@@H]1O[C@H](CO)[C@@H](O)[C@H](O)[C@H]1O	·	–	–	–	16	–
COCCCn1c2nc3ccccc3nc2c2c(=O)n(-c3ccccc3OC)cnc21	–	–	–	–	–	–
Cc1cc(NS(=O)(=O)c2ccccc2)c(C)c(Cl)c1O	–	–	–	–	–	16
Cc1ccc(C2CC(=O)C=C(Nc3ccc(Cl)cc3)C2)cc1 (stereo not given)	73	–	–	–	–	–
O=C(CN1C(=O)NC2(CCc3ccccc32)C1=O)NCc1cccc(C(F)(F)F)c1 (stereo not given)	·	–	–	–	11	–
COc1cc(-c2nnc(SCC(=O)c3ccc(C)cc3)o2)cc(OC)c1OC	–	–	–	–	11	–
COc1ccccc1NC(=O)CN1CCN(c2ccccc2)CC1	–	–	–	–	–	–
O=C(CSc1nnc(-c2ccc(O)cc2)o1)N1CCOCC1	–	–	–	–	–	–
CC(C)NC1=C(Cl)C(=O)c2ccccc2C1=O	–	–	–	–	–	6.3
CCN(CC)S(=O)(=O)c1ccc(N2CCN(C)CC2)c(NC(=O)COc2ccc(F)cc2Cl)c1	·	–	–	–	–	–
O=C(Nc1ccc2c(c1)Cc1ccccc1-2)c1ccncc1	–	–	–	–	18	–
Cc1cccc(NC(=S)N=Nc2c(O)[nH]c3ccccc23)c1	87	–	–	–	–	–
SMILES	CHOP inhibitor	MPTP block	UPR CHOP act	UPR XBP1 act	GRIN3A LBD mod	aDG glyco up
O=[N+]([O-])/C(=C\Nc1ccccc1Cl)S(=O)(=O)c1ccccc1	–	–	–	–	·	–
Cc1cnc(C(=O)OCC(=O)Nc2cc(Cl)cc(Cl)c2)cn1	–	–	–	–	13	–
CCC(C)[C@H]1CNC(=S)N1CCC12CC3CC(CC(C3)C1)C2 (stereo not given in full)	80.5	–	–	–	–	–
O=C(NCc1ccccn1)C1CN(S(=O)(=O)c2ccccc2)CCN1S(=O)(=O)c1ccccc1 (stereo not given)	–	–	–	–	–	–
COc1ccc(OCC(=O)Nc2ccc(N3CCCCC3)cc2)cc1	–	–	–	–	19	–
COc1ccc(CS(=O)(=O)CC(C)(O)c2ccccc2Cl)cc1 (stereo not given)	·	–	–	–	16.4	–
O=C(/C=C/c1ccccc1)Nc1ccc(S(=O)(=O)N2CCOCC2)cc1	·	–	–	–	31	–
CCNC(=S)N(Cc1ccccc1)Cc1nc2ccccc2c(=O)[nH]1	–	–	–	–	10	–

Compound activity from PubChem BioAssay.
